Measured values reported in ChEMBL document CHEMBL1135862, “Bioactive 4-substituted-6-methyl-2-pyrones with promising cytotoxicity against A2780 and K562 cell lines” (Bioorg Med Chem Lett, 2002).
pIC50: −log10 of the molar value.

Experiments:
[1] = tested on: Candida albicans; test: Antimicrobial activity against Candida albicans after 48 hr incubation; type: functional
How it was run: (§1)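 Agar diffusion on cellulose disks loaded with 200 µg compound each. Bacteria read after 96 h, yeasts after 48 h. Activity is recorded as the radius in mm, or percent, of the inhibition zone. Squalestatin S1 (200 µg/disk) served as control in the yeast assay.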

[2] = tested on: Escherichia coli; test: Antimicrobial activity against the Escherichia coli after 96 hr incubation; type: functional; set-up: concentration or dose not given beside the values; how it was run: as §1
[3] = tested on: Bacillus subtilis; test: Antimicrobial activity against Bacillus subtilis after 96 hr incubation; type: functional; set-up: concentration or dose not given beside the values; how it was run: as §1
[4] = tested on: Schizosaccharomyces pombe; test: (§2) Antimicrobial activity against Schizosaccharomyces pombe after 48 hr incubation; type: functional; set-up: concentration or dose not given beside the values; how it was run: as §1
[5] = tested on: Bacillus subtilis; test: Antimicrobial activity against Bacillus subtilis after 96h incubation; type: functional; how it was run: as §1
[6] = tested on: Escherichia coli; test: Antimicrobial activity against Escherichia coli after 96h incubation; type: functional; how it was run: as §1
[7] = tested on: A2780; test: Inhibitory concentration in vitro for cytotoxic activity against A 2780 human ovarian carcinoma cells; type: functional, cell-based
How it was run: (§3)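 MTT assay in 96-well plates, seeding 400–1000 cells/well. Cells recover 24 h, then drug in medium is added, three wells per dose. Incubate 5 days at 37 °C in 5% CO₂. Add MTT (3 mg/mL) for 3 h, dissolve formazan in DMSO, read at 540 nm minus 620 nm. Percent growth inhibition per dose comes from duplicate experiments, reported as mean and SD; IC50 is derived from these.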

[8] = tested on: Saccharomyces cerevisiae; test: Antimicrobial activity against Saccharomyces cerevisiae after 48 hr incubation; type: functional; how it was run: as §1
[9] = tested on: K562; test: Inhibitory concentration in vitro for cytotoxic activity against K 562 human chronic myelogenous leukemia cells; type: functional, cell-based; how it was run: as §3
[10] = tested on: Staphylococcus aureus; test: Antimicrobial activity against Staphylococcus aureus after 96h incubation; type: functional; how it was run: as §1
[11] = tested on: Schizosaccharomyces pombe; test: as §2; type: functional; how it was run: as §1
[12] = tested on: Candida albicans; test: Anti fungal activity against Candida albicans after 48 hr incubation; type: functional; set-up: concentration or dose not given beside the values; how it was run: as §1
[13] = tested on: Staphylococcus aureus; test: The compound was evaluated for anti microbial activity against Staphylococcus aureus after 96 hr incubation; type: functional; set-up: concentration or dose not given beside the values; how it was run: as §1
[14] = tested on: Saccharomyces cerevisiae; test: Compound was evaluated for anti fungal activity against Saccharomyces cerevisiae after 48 hr incubation; type: functional; how it was run: as §1

Row | Structure (SMILES) | Inhibition [1] | Inhibition [2] | Inhibition [3] | Inhibition [4] | Inhibition [5] | Inhibition [6] | pIC50 [7] | Inhibition [8] | pIC50 [9] | Inhibition [10] | Inhibition [11] | Inhibition [12] | Inhibition [13] | Inhibition [14]
1 | CCCCCc1cc(C)oc(=O)c1 | 0 mm | 25% | 26.1% | 25% | 23 mm | 22 mm | < 4.30 | 0 mm | < 4.30 | 0 mm | 22 mm |  |  | 
2 | CCCCCC#Cc1cc(C)oc(=O)c1 | 22 mm | 21.6% | 21.6% | 56.8% | 19 mm | 19 mm | 5.54 | 0 mm | 4.95 | 21 mm | 50 mm | 25% | 23.9% | 
3 | C#Cc1cc(C)oc(=O)c1 | 36 mm | 18.2% | 19.3% | 45.5% | 17 mm | 16 mm | 5.51 | 40 mm | 5.70 | 30 mm | 40 mm | 40.9% | 34.1% | 45.4%
4 | Cc1cc(CCc2ccccc2)cc(=O)o1 | 0 mm | 22.7% | 20.5% | 11.4% | 18 mm | 20 mm | < 4.30 | 0 mm | < 4.30 | 0 mm | 10 mm |  |  | 
5 | CCCCCCC#Cc1cc(C)oc(=O)c1 | 0 mm | 19.3% | 19.3% | 54.5% | 17 mm | 17 mm | 5.47 | 0 mm | 4.69 | 18 mm | 48 mm |  | 20.5% | 
6 | CCCC/C=C/c1cc(C)oc(=O)c1 | 24 mm | 20.5% | 20.5% | 45.5% | 18 mm | 18 mm |  | 0 mm |  | 0 mm | 40 mm | 27.3% |  | 
7 | COc1ccc(-c2cc(C)oc(=O)c2)cc1 | 0 mm | 22.7% | 19.3% | 22.7% | 17 mm | 20 mm | < 4.30 | 0 mm | < 4.30 | 0 mm | 20 mm |  |  | 
8 | Cc1ccc(-c2cc(C)oc(=O)c2)cc1 | 0 mm | 20.4% | 21.6% |  | 19 mm | 18 mm | < 4.30 | 0 mm | < 4.30 | 0 mm | 0 mm |  |  | 
9 | CCCCCC/C=C/c1cc(C)oc(=O)c1 | 20 mm | 22.7% | 20.5% | 32.9% | 18 mm | 20 mm | < 4.30 | 0 mm | < 4.30 | 18 mm | 29 mm | 22.7% | 20.5% | 
10 | CCC/C=C/c1cc(C)oc(=O)c1 | 16 mm | 21.6% | 18.2% | 31.8% | 16 mm | 19 mm |  | 0 mm |  | 20 mm | 28 mm | 18.2% | 22.7% | 
11 | CCCCCCc1cc(C)oc(=O)c1 | 11 mm | 28.4% | 23.9% | 29.5% | 21 mm | 25 mm | < 4.30 | 0 mm | < 4.30 | 0 mm | 26 mm | 12.5% |  | 
12 | CCCCC/C=C/c1cc(C)oc(=O)c1 | 21 mm | 20.5% | 20.5% | 38.6% | 18 mm | 18 mm | < 4.30 | 0 mm | < 4.30 | 17 mm | 34 mm | 23.9% | 19.3% | 
13 | CCCCC#Cc1cc(C)oc(=O)c1 | 20 mm | 22.7% | 19.3% | 51.1% | 17 mm | 20 mm | 5.15 | 0 mm | 4.81 | 0 mm | 45 mm | 22.7% |  | 
